From ChEMBL document CHEMBL4270654, “Identification of DK419, a potent inhibitor of Wnt/β-catenin signaling and colorectal cancer growth” (Bioorg Med Chem, 2018)
pIC50: −log10 of the molar value. Active and inactive are the calls of the source. The calls are words filed in the database; no cut-off is given here.

Assays:
[1] = AUC (0 to infinity) in NOD/SCID mouse at 200 mg/kg, po by LC-MS/MS-based non-compartmental extravascular input analysis; assay type: ADME, organism-based; set-up: dose 200 mg/kg, time infinity, route oral; details: in vivo
[2] = MRT in NOD/SCID mouse at 200 mg/kg, po by LC-MS/MS-based non-compartmental extravascular input analysis; assay type: ADME, organism-based; details: in vivo
Homo sapiens [3] = species: Homo sapiens; experiment: Inhibition of Wnt/beta-catenin signaling pathway in human HCT116 whole cell lysate harboring beta-catenin mutation assessed as reduction in c-Myc protein expression at 5 uM after 18 hrs by Western blot analysis
In short: (§1)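 CCRC240, HCT116 or SW480 cells were grown to 50–70% confluency and exposed 18 h to 5 μM compound in DMSO. Whole-cell lysates were blotted for c-Myc, cyclin D1 and survivin. Hypotonic cytosolic fractions, syringe-dispersed and centrifuged 120 min, were blotted for β-catenin and Axin2. β-Actin served as loading control.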

Homo sapiens [4] = species: Homo sapiens; experiment: Inhibition of Wnt/beta-catenin signaling pathway in human HCT116 cells cytosol lysate harboring beta-catenin mutation assessed as reduction in beta-catenin protein expression at 5 uM after 18 hrs by Western blot analysis; assay type: cell-based; in short: as §1
SW480 = experiment: Antiproliferative activity against human SW480 cells after 72 hrs by colorimetric MTS assay; assay type: functional, cell-based; details: SW480, 72 h
In short: (§2)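 Cells plated at 5000 per well in their own media (Leibovitz's for SW948; McCoy's 5A for HT-29/HCT116; MEM for SW480; RPMI for CRC240/DLD-1) with 10% FBS. Exposed 72 h to compound, 0.001–10 μM or 0.04–10 μM, then colorimetric MTS read-out. […] CRC240 is a patient-derived xenograft line.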

Homo sapiens [5] = species: Homo sapiens; experiment: Inhibition of Wnt/beta-catenin signaling pathway in human SW480 cells cytosol lysate harboring APC mutation assessed as reduction in beta-catenin protein expression at 5 uM after 18 hrs by Western blot analysis; assay type: cell-based; in short: as §1
Homo sapiens [6] = species: Homo sapiens; experiment: Inhibition of Wnt/beta-catenin signaling pathway in human CRC240 whole cell lysate assessed as reduction in cyclin D1 protein expression at 5 uM after 18 hrs by Western blot analysis; in short: as §1
HT-29 = experiment: Antiproliferative activity against human HT-29 cells after 72 hrs by colorimetric MTS assay; assay type: functional, cell-based; details: HT-29, 72 h; in short: as §2
DLD-1 = experiment: Antiproliferative activity against human DLD1 cells after 72 hrs by colorimetric MTS assay; assay type: functional, cell-based; details: DLD-1, 72 h; in short: as §2
Mus musculus [7] = experiment: Toxicity in NOD/SCID mouse xenografted with human CRC240 cells assessed as change in body weight at 72 mg/kg, po administered 11 days and measured on day 4, 8 during compound dosing and day 11 post last dose; assay type: organism-based; details: in vivo, 264 h
In short: (§3)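 Minced CRC240 PDX tissue (150 mg/ml in PBS, 200 μl) implanted in flanks of NOD/SCID mice. At about 100 mm3 tumours, mice randomized and dosed orally once daily for 11 days. Vehicle: 10% 1-methyl-2-pyrrolidinone/90% PEG300, with dosing suspensions or solutions at […] or 0.2 mg/ml. Tumour size and body weight recorded on days 0, 4, 8 and 11. n = 3, two-tailed t-test versus vehicle.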

Homo sapiens [8] = species: Homo sapiens; experiment: Inhibition of Wnt/beta-catenin signaling pathway in human CRC240 whole cell lysate assessed as reduction in survivin protein expression at 5 uM after 18 hrs by Western blot analysis; in short: as §1
Homo sapiens [9] = species: Homo sapiens; experiment: Inhibition of Wnt/beta-catenin signaling pathway in human SW480 whole cell lysate harboring APC mutation assessed as reduction in c-Myc protein expression at 5 uM after 18 hrs by Western blot analysis; in short: as §1
[10] = Inhibition of Wnt3A-stimulated Wnt/beta-catenin pathway in HEK293 cells transfected with p8xTOPFlash, Renilla luciferase plasmid pRL-TK and pLKO.1 after 6 hrs by Dual topflash luciferase reporter assay; assay type: cell-based; details: Homo sapiens, HEK293, 6 h
In short: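 HEK293 cells stably carrying p8xTOPFlash, pRL-TK and pLKO.1 were grown overnight to confluence in MEM/10% FBS with 1 μg/ml puromycin. Wnt-3A conditioned medium (from L Wnt-3A cells) containing compound (0.04–10 μM) or DMSO was added for 6 h. Dual-luciferase was read, with the Wnt3A+DMSO signal set as 100%.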

[11] = AUC (0 to 24 hrs) in NOD/SCID mouse at 200 mg/kg, po by LC-MS/MS-based non-compartmental extravascular input analysis; assay type: ADME, organism-based; set-up: time < 24 hr, dose 200 mg/kg, route oral; details: in vivo
Homo sapiens [12] = experiment: Antitumor activity against human CRC240 cells xenografted in NOD/SCID mouse at 72 mg/kg, po administered 11 days and measured on day 4, 8 during compound dosing and day 11 post last dose; assay type: functional, organism-based; in short: as §3
CCD-841CoN [13] = experiment: Stimulation of mitochondrial respiration in human CCD-841-CoN cells assessed as increase in oxygen consumption rate at 1 uM under basal conditions by polarographic analysis
Mus musculus [14] = experiment: Apparent volume of distribution in NOD/SCID mouse at 200 mg/kg, po by LC-MS/MS-based non-compartmental extravascular input analysis; assay type: ADME, organism-based; details: in vivo
Homo sapiens [15] = species: Homo sapiens; experiment: Inhibition of Wnt/beta-catenin signaling pathway in human SW480 whole cell lysate harboring APC mutation assessed as reduction in cyclin D1 protein expression at 5 uM after 18 hrs by Western blot analysis; in short: as §1
Homo sapiens [16] = species: Homo sapiens; experiment: Inhibition of Wnt/beta-catenin signaling pathway in human HCT116 whole cell lysate harboring beta-catenin mutation assessed as reduction in survivin protein expression at 5 uM after 18 hrs by Western blot analysis; in short: as §1
Homo sapiens [17] = species: Homo sapiens; experiment: Inhibition of Wnt/beta-catenin signaling pathway in human CRC240 cells cytosol lysate assessed as reduction in beta-catenin protein expression at 5 uM after 18 hrs by Western blot analysis; assay type: cell-based; in short: as §1
Homo sapiens [18] = species: Homo sapiens; experiment: Inhibition of Wnt/beta-catenin signaling pathway in human CRC240 whole cell lysate assessed as reduction in c-Myc protein expression at 5 uM after 18 hrs by Western blot analysis; in short: as §1
HCT-116 = experiment: Antiproliferative activity against human HCT116 cells after 72 hrs by colorimetric MTS assay; assay type: functional, cell-based; details: HCT-116, 72 h; in short: as §2
[19] = Antiproliferative activity against human CRC240 cells after 72 hrs by colorimetric MTS assay; assay type: functional, cell-based; in short: as §2
Homo sapiens [20] = species: Homo sapiens; experiment: Inhibition of Wnt/beta-catenin signaling pathway in human CRC240 cells cytosol lysate assessed as reduction in Axin2 protein expression at 5 uM after 18 hrs by Western blot analysis; assay type: cell-based; in short: as §1
Mus musculus [21] = experiment: Dose normalized AUC (0 to infinity) in NOD/SCID mouse at 200 mg/kg, po by LC-MS/MS-based non-compartmental extravascular input analysis; assay type: ADME, organism-based; details: in vivo
CCD-841CoN [22] = experiment: Stimulation of mitochondrial respiration in human CCD-841-CoN cells assessed as increase in oxygen consumption rate at 1 uM in presence of rotenone and […] antimycin A by polarographic analysis; assay type: functional, cell-based
In short: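 CCD841Co cells were plated at 8000 per well and attached overnight. OCR was measured on a Seahorse XFp analyzer under basal conditions after 1 μM compound or DMSO was added. This was followed by 1 μM oligomycin, 1 μM FCCP, then 0.5 μM rotenone plus antimycin A (Mito Stress Test). Data given as mean ± SD, n = 2.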

[23] = molecular target: AMP-activated protein kinase, AMPK (Homo sapiens) (UniProt P54646+O43741+P54619+Q9UGJ0+Q9Y478+Q13131+Q9UGI9); experiment: Induction of AMPK phosphorylation in human CCD-841-CoN cells at 0.1 to 10 uM after 2 hrs by Western blot analysis; assay type: cell-based
In short: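 Colonic epithelial CCD841Co cells were seeded at 0.27 million per well on poly-D-lysine-coated wells and attached overnight. Medium was then switched to glucose-free DMEM with 2 mM pyruvate and 2 mM glutamine containing compound or DMSO. Whole-cell lysates were immunoblotted for phospho-Thr172 AMPK and total AMPK, with β-actin as loading control. Methods give 30 min exposure; legend gives 2 h.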

Homo sapiens [24] = species: Homo sapiens; experiment: Inhibition of Wnt/beta-catenin signaling pathway in human HCT116 cells cytosol lysate harboring beta-catenin mutation assessed as reduction in Axin2 protein expression at 5 uM after 18 hrs by Western blot analysis; assay type: cell-based; in short: as §1
Homo sapiens [25] = species: Homo sapiens; experiment: Inhibition of Wnt/beta-catenin signaling pathway in human SW480 whole cell lysate harboring APC mutation assessed as reduction in survivin protein expression at 5 uM after 18 hrs by Western blot analysis; in short: as §1
[26] = molecular target: Frizzled-1 (Homo sapiens) (UniProt Q9UP38); experiment: Induction of GFP-tagged Fzd1 (unknown origin) internalization expressed in human U2OS cells at 12.5 after 6 hrs by confocal microscopic method; assay type: functional, cell-based
In short: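 U2OS cells stably expressing Fzd1-GFP were grown 24 h in confocal dishes and then treated 6 h at 37 °C with 12.5 μM compound, DMSO as control. Cells were fixed in 4% paraformaldehyde and imaged by confocal microscopy (488 nm excitation). Internalization was scored as intracellular green punctate vesicles.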

Homo sapiens [27] = species: Homo sapiens; experiment: Inhibition of Wnt/beta-catenin signaling pathway in human HCT116 whole cell lysate harboring beta-catenin mutation assessed as reduction in cyclin D1 protein expression at 5 uM after 18 hrs by Western blot analysis; in short: as §1
SW948 = experiment: Antiproliferative activity against human SW948 cells after 72 hrs by colorimetric MTS assay; assay type: functional, cell-based; details: SW948, 72 h; in short: as §2
Homo sapiens [28] = species: Homo sapiens; experiment: Inhibition of Wnt/beta-catenin signaling pathway in human SW480 cells cytosol lysate harboring APC mutation assessed as reduction in Axin2 protein expression at 5 uM after 18 hrs by Western blot analysis; assay type: cell-based; in short: as §1

Chain of Frizzled-1 (Homo sapiens) (Q9UP38 70-647 limits assumed): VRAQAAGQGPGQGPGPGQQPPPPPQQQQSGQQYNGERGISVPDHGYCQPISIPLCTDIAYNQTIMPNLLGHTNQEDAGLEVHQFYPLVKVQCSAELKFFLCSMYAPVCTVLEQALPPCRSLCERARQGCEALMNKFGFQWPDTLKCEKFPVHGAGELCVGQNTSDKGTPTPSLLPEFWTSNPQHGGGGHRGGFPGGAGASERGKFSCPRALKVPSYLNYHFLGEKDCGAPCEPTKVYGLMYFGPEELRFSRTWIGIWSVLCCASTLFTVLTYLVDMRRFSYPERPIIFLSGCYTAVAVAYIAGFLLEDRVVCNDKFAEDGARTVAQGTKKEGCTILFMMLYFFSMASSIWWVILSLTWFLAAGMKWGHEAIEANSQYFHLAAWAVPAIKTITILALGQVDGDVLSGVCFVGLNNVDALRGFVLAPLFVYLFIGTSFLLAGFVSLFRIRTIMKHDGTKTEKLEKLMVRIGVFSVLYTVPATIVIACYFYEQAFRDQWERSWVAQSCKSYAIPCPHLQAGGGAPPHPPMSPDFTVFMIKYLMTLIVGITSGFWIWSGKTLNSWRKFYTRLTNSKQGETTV

With `O=C(Nc1ccc([N+](=O)[O-])cc1Cl)c1cc(Cl)ccc1O` [NICLOSAMIDE] the AUC(0-inf) [1] was 1.02 µg·h/mL, the MRT [2] was 6.8 h and the inhibition (Homo sapiens [3]) was “Active”. For the same compound, the inhibition (Homo sapiens [4]) was “Active”, the pIC50 (SW480) was 6.01 and the inhibition (Homo sapiens [5]) was “Active”. For the same compound, the inhibition (Homo sapiens [6]) was “Active”, the pIC50 (HT-29) was 6.89 and the pIC50 (DLD-1) was 5.62. For the same compound, the Activity (Mus musculus [7]) was “Non-Toxic”, the inhibition (Homo sapiens [8]) was “Active” and the inhibition (Homo sapiens [9]) was “Active”. For the same compound, the pIC50 [10] was 6.35, the AUC(0-t) at 24 h [11] was 1.01 µg·h/mL and the Activity (Homo sapiens [12]) was “Active”. The Activity (CCD-841CoN [13]) was “Active”, the Vz (Mus musculus [14]) was 0.9 L/kg and the inhibition (Homo sapiens [15]) was “Active”. For the same compound, the inhibition (Homo sapiens [16]) was “Active”, the inhibition (Homo sapiens [17]) was “Active” and the inhibition (Homo sapiens [18]) was “Active”. The pIC50 (HCT-116) was 6.39, the pIC50 [19] was 6.05 and the inhibition (Homo sapiens [20]) was “Active”. For the same compound, the AUC/dose (Mus musculus [21]) was 0.005 µg·h/mL, the Activity (CCD-841CoN [22]) was “inactive” and the Activity [23] was “Active”. The inhibition (Homo sapiens [24]) was “Active”, the inhibition (Homo sapiens [25]) was “Active” and the Activity [26] was “Active”. For the same compound, the inhibition (Homo sapiens [27]) was “Active”, the pIC50 (SW948) was 6.96 and the inhibition (Homo sapiens [28]) was “Active”.
